High-throughput results from PubChem BioAssay.
MT stabilize HCS: stabilizes microtubules in HeLa cells | % tubulin-high responders, % at 10 µM | AID 2205 | actives 0.83% (n = 200,000) | HeLa tubulin immunostaining HCS, 24 h; share of cells brighter than vehicle mean+2SD;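 active means plate Z-score above 3 for both tubulin-high and condensed-nucleus cell shares, with cell loss under 80%, at 10 µM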;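 further: anti alpha tubulin signal scored within the nucleus-defined area of each cell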
bCat nuc transl: modulators of beta-catenin nuclear translocation; HeLa beta-catenin nuclear translocation, immunofluorescence imaging; nuclear translocation activity, % at 5 µM; actives 0.3% (n = 190,000);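 active means nuclear translocation activity above 50% at 5 µM, with a well cell count of 50 or more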;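 further: per-cell ratio of nuclear to cytoplasmic median beta-catenin stain intensity; plate controls were DMSO negative control for no effect and GSK-3 inhibitor IX positive control for full effect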
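Assay system: human HeLa cells, native beta-catenin; doses: 5 µM primary, 0.02–20 µM confirmation; incubation: compound treatment 24 h, 37°C, 5% CO2; technique: fluorescence imaging of beta-catenin antibody stain plus DAPI; measure: % activation, nuclear-to-cytoplasmic median beta-catenin signal ratio per cell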
Dynein cargo inh: dynein cargo transport inhibition | 3617.4 mouse cells, GR-EGFP nuclear translocation imaging; test concentration mostly 20 µM; stimulated with dexamethasone, 1 µM; active compounds read low | z-score, hits read low | actives 0.47% (n = 220,000) | AID 1381;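 active means plate z-score of nuclear minus cytoplasmic receptor signal below a set negative limit, without overly bright fluorescence or cell loss, cut at about -3.5 in these data, passing the limit was not always enough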;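 further: z-score of nuclear minus cytoplasmic ring GR-EGFP intensity difference per well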
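Buffer or medium: tet-free, stripped-serum medium; Also added: dexamethasone, 1.0 µM final; Technique: high-content fluorescence imaging after fixation; Times: 48 h induction, 1 h compound, 30 min dex at 37 °C; Read-out: per-cell GR-EGFP intensity, nucleus versus surrounding cytoplasmic ring, well-averaged.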
Lmaj promast: Leishmania major promastigote growth inhibition; Leishmania major promastigotes, resazurin fluorescence viability; inhibition, % at 10 µM; actives 9% (n = 200,000); AID 1063; in the data active means inhibition above about 50%;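 further: promastigotes grown with compound for 44 hours at 28 °C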
HSV replic up: increases HSV replication in cells; HSV replication augmentation in cells, fold increase; maximum fold increase; actives 0.005% (n = 220,000); AID 1956; in the data active means maximum fold increase above about 1.5; tested in PC3 cells
Numbers without * were called inactive; i = inactive; . = no result given. Rows were chosen to be rich in hits. Some 8.9% of all compounds tested hit in one or more screens of this group.

SMILES | MT stabilize HCS | bCat nuc transl | Dynein cargo inh | Lmaj promast | HSV replic up
CCCC(=O)NC(=S)N1CCN(c2ccc([N+](=O)[O-])cc2)CC1 | 4 | 0 | 0.26 | 70* | i
CCN(CC)CCN1C(=O)c2ccccc2NC1c1ccc(C)cc1 (centres undefined) | 0 | -1 | 0.024 | 57* | i
Cc1ccc2[nH]c3c(c2c1)CN(C(=O)CN1CCN(C(=O)c2ccco2)CC1)CC3 | . | 0 | 0.14 | . | i
Cc1ccc(NC(=O)C2CCN(S(C)(=O)=O)CC2)cc1C | 2 | . | 0.42 | -3 | i
CCN(CC)c1ccc(NC(=O)c2cccc(F)c2)c(C)c1 | 37* | 26 | -0.18 | 6 | i
CCN1CCN(CC(O)COCc2cc(OC)c(OC)c(OC)c2)CC1 (centres undefined) | 3 | -4 | -0.59 | -3 | i
Cc1ccc(-n2nnnc2SCC(=O)c2cc(C)n(-c3cc(C)on3)c2C)cc1 | 7.5* | 6 | -0.42 | -7 | i
COC(=O)c1ccccc1S(=O)(=O)N1Cc2cc([N+](=O)[O-])ccc2Oc2ccccc21 | 4 | -4 | -0.45 | 86* | i
O=C(c1ccc(Cl)c(Cl)c1)N(Cc1ccco1)c1ccc(O)cc1 | 21 | 0 | 1.1 | 70* | i
CC(C)(C)N(Cc1cc2ccccc2[nH]c1=O)C(=O)C1CCCCC1 | 7 | 1 | -0.42 | 13 | i
COc1ccc(NC(=O)CN2CCN(Cc3ccc4c(c3)OCO4)CC2)cc1OC | 2 | 2 | -0.35 | 71* | i
CC(C)(C)NC(=O)C(c1ccccc1)N(Cc1cccs1)C(=O)c1csnn1 (centres undefined) | 4 | 1 | -0.14 | 16 | i
O=C(CNCc1ccncc1)Nc1cc(S(=O)(=O)N2CCCCC2)ccc1Cl | 5 | -6 | -0.4 | 1 | i
Nc1nn(-c2ccccc2)c(N)c1N=Nc1ccccc1 | 22* | 89* | 1.5 | 10 | i
COc1cc(CNCc2ccccn2)ccc1OCC(N)=O | 3 | 2 | -0.13 | -2 | i
O=C(N/N=C/c1cccc([N+](=O)[O-])c1)c1cccc(Br)c1 | 2 | -1 | 0.86 | 1 | i
O=C(COc1ccc(C(=O)c2ccccc2)cc1)NCc1ccc(F)cc1 | 9.7* | 158* | 0.056 | 0 | i
C=CCn1c(SCC(=O)NC(=O)NCC(C)C)nnc1C1CCCCC1 | 2 | 0 | -0.28 | -5 | i
CC(=O)N(C)C1=C(N2CCOCC2)C(=O)c2ccccc2C1=O | 7 | 2 | -1.4 | 95* | i
Cc1ccc(C)n1NC(=O)c1ccccc1 | 3 | -2 | -0.61 | -4 | i
COc1ccc(OC)c(CCNC(=O)C2CCN(c3nnc(-n4cccc4)s3)CC2)c1 | 8 | 0 | 1.7 | -3 | i
CCOC(=O)c1sc(-c2ccccc2)cc1NC(=O)c1ccc(S(=O)(=O)N(CCOC)CCOC)cc1 | 6 | -1 | -0.15 | 7 | i
Cc1ccc(-c2cc(C(=O)NCc3ccccn3)c3ccccc3n2)cc1 | 2 | -1 | -0.017 | 25 | i
Cc1cccc(-n2c(C)cc(/C=N/NC(=O)c3cccc([N+](=O)[O-])c3C)c2C)c1 | 19 | -4 | -0.39 | 64* | i
O=C(O)c1ccc(N/N=C/c2ccc(F)c(F)c2)cc1 | 3 | -2 | 0.77 | 4 | i
SMILES | MT stabilize HCS | bCat nuc transl | Dynein cargo inh | Lmaj promast | HSV replic up
Cc1sc(NC(=O)/C=C/C(=O)O)c(C(N)=O)c1-c1ccc(C(C)(C)C)cc1 | 3 | . | -2 | 44 | i
N/C(=N\NC(=O)c1sccc1OCc1ccc(Cl)cc1Cl)c1ccccn1 | 5 | 0 | -0.0096 | 100* | i
CC(=O)c1sc(NC(=O)c2cc(-c3ccccc3)nn2-c2ccccc2)nc1C | 3 | 0 | 1.8 | 19 | i
COc1cc(C2NC(=O)c3ccccc3O2)cc(OC)c1OC (centres undefined) | 2 | -1 | -0.56 | -3 | i
COc1cc(OC)cc(-c2n[nH]c(=S)n2-c2ccc3c(c2)OCCO3)c1 | 3 | 0 | 3 | 71* | i
CNC(=O)c1cccnc1Nc1cccc(C(F)(F)F)c1 | 3 | . | -0.37 | -1 | i
O=C(COc1ccc(C(=O)c2ccccc2)cc1)NCC(=O)Nc1ccccc1Br | 15 | -2 | -0.47 | 62* | i
COc1ccc(/C(O)=C2\C(=O)C(=O)N(CCN(C)C)C2c2cccc(OC)c2OC)cc1 (centres undefined) | 2 | 0 | -0.36 | -4 | i
Nc1ccc(C23CC4CC(CC(CO)(C4)C2)C3)cc1 | 4 | -2 | -0.63 | -4 | i
CCc1cccc(CC)c1NC(=O)Cn1c(-c2ccccc2Cl)nc2ccccc21 | 5 | 1 | -0.84 | 0 | i
COC(=O)c1ccc(NC(=O)CN2CCN(S(=O)(=O)c3cc(Cl)ccc3OC)CC2)cc1 | 4 | -1 | -0.38 | 99* | i
CC1(C)OC(C(N)=O)C(C(N)=O)O1 (centres undefined) | 2 | -2 | -0.096 | -4 | i
COc1cc(/C=N/NC(=O)c2cccc([N+](=O)[O-])c2)cc(OC)c1O | 5 | 0 | -1.5 | 10 | i
CCn1cc(Br)c(C(=O)Nc2ccc(Cl)c(Cl)c2)n1 | 2 | -1 | -0.68 | -3 | i
O=C(CCSCc1ccccc1Cl)N1CCN(c2cccc(Cl)c2)CC1 | 3 | . | 1.1 | 69* | i
Cc1ccc(NC(=O)/C=C/c2ccc([N+](=O)[O-])s2)c(C)c1 | 9 | 5 | 2.2 | 34 | .
Cc1cccc(C(C)(C)C)c1OCCOCCN1CCCC1 | 3 | -7 | -0.28 | 50 | i
Cc1cc(NS(=O)(=O)c2ccc(NC(=S)NC(=O)c3ccncc3)cc2)no1 | . | 0 | -0.53 | . | i
COc1cccc(C2C(C(=O)Nc3nc4ccccc4s3)=C(C)NC3=C2C(=O)CC(C)(C)C3)c1OC (centres undefined) | 8 | 2 | 0.75 | 58* | i
O=S(=O)(Cc1ccccc1Cl)N1CCN(Cc2ccc3c(c2)OCO3)CC1 | 4 | . | -0.0082 | 96* | i
Cc1cccc(N2C(=O)CN(Cc3sccc3C)C2=S)c1 | 5 | -1 | 0.68 | 22 | i
COc1ccc(C2CCN(Cc3cccnc3)CC2O)cc1 (centres undefined) | 7 | -8 | 3.1 | 88* | i
Oc1cc(NCc2cccnc2)ccc1-c1nc2ccccc2o1 | 2 | 2 | -0.55 | 99* | i
CCOc1ccc(C2C(C#N)=C(N)N(c3sc4c(c3C#N)CCCC4)C3=C2C(=O)CCC3)cc1 (centres undefined) | 3 | 1 | 0.36 | 57* | i
CNc1nc(C)nc(-n2nc(C)cc2C)n1 | 2 | -2 | -0.9 | -6 | i
COc1ccc(C2N(S(=O)(=O)c3ccc(C)cc3)CCN2S(=O)(=O)c2ccc(C)cc2)cc1 | 1 | . | 0.64 | 66* | i
O=C(CCNC(=O)c1ccccc1)NCC1CCCCC1 | 2 | -2 | 0.89 | -9 | i
Cc1cccc(NC(=S)N/N=C/c2ccc([N+](=O)[O-])s2)c1 | 2 | . | 0.32 | 93* | i
